What was measured:
[1] = tested on: P. falciparum (D6 strain); experiment: In vitro antiplasmodial activity; format: cell-based; conditions: Plasmodium falciparum, D6, 72 h, read-out: P. falciparum (D6 strain) IC50
[2] = tested on: P. falciparum (W2 strain); experiment: In vitro antiplasmodial activity; format: cell-based; conditions: Plasmodium falciparum, W2, 72 h, read-out: P. falciparum (W2 strain) IC50
How it was run: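 Infected erythrocytes (2% hematocrit, 2% parasitemia) in RPMI 1640 with 60 μg/mL amikacin and 10% human serum, exposed to serially diluted test compound under 90% N2/5% CO2/5% O2 at 37 °C for 72 h. Parasite LDH measured with Malstat reagent (30 min, room temperature), then NBT/PES (1 h, dark), stopped with 5% acetic acid, absorbance 650 nm. Triplicates; chloroquine/artemisinin and DMSO controls; IC50 from dose–response.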

[3] = In vitro cytotoxicity, Neutral Red assay; format: cell-based; conditions: African green monkey, Vero cells
P. berghei = experiment: In vivo antiplasmodial evaluation in the P. berghei-mouse malaria model; design: species or system P. berghei (Swiss Webster Hsd:ND4 mice); conditions: for % Parasitemia suppression day 5 / % Parasitemia suppression day 7 / MST (mean survival time) / cure (mice without parasitemia until day 28) / survival (animals survived on day 28/total): oral gavage, mice; for parasitemia suppression: day not given
[4] = 33.33 mg/kg dose, oral gavage once daily days 0, 1, 2

SMILES: CCN1CCN(c2nc(C)cc(N3CCN(CCNc4ccnc5cc(Cl)ccc45)CC3)n2)CC1 [Compound 7e, 7-Chloro-N-(2-(4-(2-(4-ethylpiperazin-1-yl)-6-methylpyrimidin-4-yl)piperazin-1-yl)ethyl)quinolin-4-amine]
- IC50 [1]: 21 nM
- IC50 [2]: 16 nM
- IC50 at 48 h [3]: > 4.76 µg/mL
- % Parasitemia suppression day 5 (P. berghei; 11.1 mg/kg × 3 days): 94.31%
- % Parasitemia suppression day 7 (P. berghei; 11.1 mg/kg × 3 days): 41.53%
- MST (mean survival time) (P. berghei; 11.1 mg/kg × 3 days): 21.4 days
- cure (mice without parasitemia until day 28) (P. berghei; 11.1 mg/kg × 3 days): 0/5
- survival (animals survived on day 28/total) (P. berghei; 11.1 mg/kg × 3 days): 2/5
- % Parasitemia suppression day 5 (P. berghei; 33.3 mg/kg × 3 days): 100.00%
- % Parasitemia suppression day 7 (P. berghei; 33.3 mg/kg × 3 days): 100.00%
- MST (mean survival time) (P. berghei; 33.3 mg/kg × 3 days): 28 days
- cure (mice without parasitemia until day 28) (P. berghei; 33.3 mg/kg × 3 days): 5/5
- survival (animals survived on day 28/total) (P. berghei; 33.3 mg/kg × 3 days): 5/5
- parasitemia suppression (P. berghei; [4]): 100%
- % Parasitemia suppression day 5 (P. berghei; 100 mg/kg × 3 days): 100.00%
- % Parasitemia suppression day 7 (P. berghei; 100 mg/kg × 3 days): 100.00%
- MST (mean survival time) (P. berghei; 100 mg/kg × 3 days): 28 days
- cure (mice without parasitemia until day 28) (P. berghei; 100 mg/kg × 3 days): 5/5

SMILES: Cc1cc(N2CCN(CCCNc3ccnc4cc(Cl)ccc34)CC2)nc(N2CCCCC2)n1 [Compound 7f, 7-Chloro-N-(3-(4-(6-methyl-2-(piperidin-1-yl)pyrimidin-4-yl)piperazin-1-yl)propyl) quinolin-4-amine]
- IC50 [1]: 15 nM
- IC50 [2]: 34 nM
- IC50 at 48 h [3]: > 4.76 µg/mL

SMILES: Cc1cc(N2CCN(CCCNc3ccnc4cc(Cl)ccc34)CC2)nc(N2CCOCC2)n1 [Compound 7g, 7-Chloro-N-(3-(4-(6-methyl-2-morpholinopyrimidin-4-yl)piperazin-1-yl)propyl) quinolin-4-amine]
- IC50 [1]: 15 nM
- IC50 [2]: 43 nM
- IC50 at 48 h [3]: > 4.76 µg/mL

SMILES: Cc1cc(N2CCN(CCCNc3ccnc4cc(Cl)ccc34)CC2)nc(N2CCSCC2)n1 [Compound 7h, 7-Chloro-N-(3-(4-(6-methyl-2-thiomorpholinopyrimidin-4-yl)piperazin-1-yl)propyl) quinolin-4-amine]
- IC50 [1]: 18 nM
- IC50 [2]: 50 nM
- IC50 at 48 h [3]: > 4.76 µg/mL

SMILES: Cc1cc(N2CCN(CCCNc3ccnc4cc(Cl)ccc34)CC2)nc(N2CCCC2)n1 [Compound 7i, 7-Chloro-N-(3-(4-(6-methyl-2-(pyrrolidin-1-yl)pyrimidin-4-yl)piperazin-1-yl)propyl) quinolin-4-amine]
- IC50 [1]: 12 nM
- IC50 [2]: 19 nM
- IC50 at 48 h [3]: > 4.76 µg/mL
- % Parasitemia suppression day 5 (P. berghei; 11.1 mg/kg × 3 days): 100.00%
- % Parasitemia suppression day 7 (P. berghei; 11.1 mg/kg × 3 days): 100.00%
- MST (mean survival time) (P. berghei; 11.1 mg/kg × 3 days): 27 days
- cure (mice without parasitemia until day 28) (P. berghei; 11.1 mg/kg × 3 days): 3/5
- survival (animals survived on day 28/total) (P. berghei; 11.1 mg/kg × 3 days): 4/5
- % Parasitemia suppression day 5 (P. berghei; 33.3 mg/kg × 3 days): 100.00%
- % Parasitemia suppression day 7 (P. berghei; 33.3 mg/kg × 3 days): 100.00%
- MST (mean survival time) (P. berghei; 33.3 mg/kg × 3 days): 28 days
- cure (mice without parasitemia until day 28) (P. berghei; 33.3 mg/kg × 3 days): 5/5
- survival (animals survived on day 28/total) (P. berghei; 33.3 mg/kg × 3 days): 5/5
- parasitemia suppression (P. berghei; [4]): 100%
- % Parasitemia suppression day 5 (P. berghei; 100 mg/kg × 3 days): 100.00%
- % Parasitemia suppression day 7 (P. berghei; 100 mg/kg × 3 days): 100.00%
- MST (mean survival time) (P. berghei; 100 mg/kg × 3 days): 22.8 days
- survival (animals survived on day 28/total) (P. berghei; 100 mg/kg × 3 days): 5/5
- parasitemia suppression (P. berghei; at all doses (11.1, 33.3, and 100.0 mg/kg)): 100%

SMILES: CCN1CCN(c2nc(C)cc(N3CCN(CCCNc4ccnc5cc(Cl)ccc45)CC3)n2)CC1 [Compound 7j, 7-Chloro-N-(3-(4-(2-(4-ethylpiperazin-1-yl)-6-methylpyrimidin-4-yl)piperazin-1-yl)propyl)quinolin-4-amine]
- IC50 [1]: 19 nM
- IC50 [2]: 20 nM
- IC50 at 48 h [3]: > 4.76 µg/mL

SMILES: Cc1cc(N2CCN(CCCNc3ccnc4cc(Cl)ccc34)CC2)nc(N2CCN(C)CC2)n1 [Compound 7k, 7-Chloro-N-(3-(4-(6-methyl-2-(4-methylpiperazin-1-yl)pyrimidin-4-yl)piperazin-1-yl)propyl)quinolin-4-amine]
- IC50 [1]: 19 nM
- IC50 [2]: 22 nM
- IC50 at 48 h [3]: > 4.76 µg/mL

SMILES: Clc1ccc2c(NCCCN3CCN(c4ccnc(N5CCCCC5)n4)CC3)ccnc2c1 [Compound 7l, 7-Chloro-N-(3-(4-(2-(piperidin-1-yl)pyrimidin-4-yl)piperazin-1-yl)propyl)quinolin-4-amine]
- IC50 [1]: 14 nM
- IC50 [2]: 31 nM
- IC50 at 48 h [3]: > 4.76 µg/mL

SMILES: Clc1ccc2c(NCCCN3CCN(c4ccnc(N5CCOCC5)n4)CC3)ccnc2c1 [Compound 7m, 7-Chloro-N-(3-(4-(2-morpholinopyrimidin-4-yl)piperazin-1-yl)propyl)quinolin-4-amine]
- IC50 [1]: 20 nM
- IC50 [2]: 34 nM
- IC50 at 48 h [3]: > 4.76 µg/mL

SMILES: Clc1ccc2c(NCCCN3CCN(c4ccnc(N5CCSCC5)n4)CC3)ccnc2c1 [Compound 7n, 7-Chloro-N-(3-(4-(2-thiomorpholinopyrimidin-4-yl)piperazin-1-yl)propyl)quinolin-4-amine]
- IC50 [1]: 4080 nM
- IC50 [2]: > 9830 nM
- IC50 at 48 h [3]: > 4.76 µg/mL

SMILES: CCN1CCN(c2nccc(N3CCN(CCCNc4ccnc5cc(Cl)ccc45)CC3)n2)CC1 [Compound 7p, 7-Chloro-N-(3-(4-(2-(4-ethylpiperazin-1-yl)pyrimidin-4-yl)piperazin-1-yl)propyl) quinolin-4-amine]
- IC50 [1]: 13 nM
- IC50 [2]: 20 nM
- IC50 at 48 h [3]: > 4.76 µg/mL

SMILES: CN1CCN(c2nccc(N3CCN(CCCNc4ccnc5cc(Cl)ccc45)CC3)n2)CC1 [Compound 7q, 7-Chloro-N-(3-(4-(2-(4-methylpiperazin-1-yl)pyrimidin-4-yl)piperazin-1-yl)propyl) quinolin-4-amine]
- IC50 [1]: 14 nM
- IC50 [2]: 17 nM
- IC50 at 48 h [3]: > 4.76 µg/mL

SMILES: COc1cccc2c1C(=O)c1c(O)c3c(c(O)c1C2=O)C[C@@](O)(C(=O)CO)C[C@@H]3O[C@H]1C[C@H](N)[C@H](O)[C@H](C)O1 [doxorubicin, reference compound]
- IC50 at 48 h [3]: 8600 ± 400 nM
